MrgX1 antagonist – antagonists of human MrgX1 receptor, primary screen, HEK293 cells, Fluo-4 calcium flux | Mas-related G-protein coupled receptor member X1 (Homo sapiens), Q96LB2 | BAM8-22 antagonism; active compounds read low | B-score at 10 µM | 310,000 tested, 1.3% active | AID 588676, 2011;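 active = calcium-response B-score plate-corrected more than 3 library SD below zero, starting fluorescence within 5 deviations, no agonist response on first addition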;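 note: peak minus trough fluorescence over baseline after final BAM8-22 challenge near maximal dose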
Target sequence (Q96LB2 whole entry, looked up): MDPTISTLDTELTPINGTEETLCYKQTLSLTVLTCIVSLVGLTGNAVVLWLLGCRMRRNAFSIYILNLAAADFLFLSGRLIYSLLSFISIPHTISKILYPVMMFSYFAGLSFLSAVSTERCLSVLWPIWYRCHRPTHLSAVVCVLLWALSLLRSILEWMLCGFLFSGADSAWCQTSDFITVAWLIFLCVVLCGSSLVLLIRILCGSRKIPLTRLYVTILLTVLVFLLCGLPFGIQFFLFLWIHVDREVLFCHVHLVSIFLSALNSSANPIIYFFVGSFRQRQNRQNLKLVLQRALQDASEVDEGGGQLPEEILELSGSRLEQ
RGS4 inh – RGS4 inhibitors, primary screen, cell-based, HEK293 M3R inducible RGS4, calcium flux; Regulator of G-protein signaling 4 (Homo sapiens), P49798; Fluo-4 calcium flux; active compounds read high; triggered by carbachol at its EC20; B-score at 10 µM; 310,000 tested, 0.45% active;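 active = B-score, a plate-corrected calcium signal, over three deviations above library mean, with baseline fluorescence within five deviations of library mean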;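 note: RGS4 expression induced by doxycycline in cells with stable M3 receptor; B-score is computed from the integrated fluorescence ratio over baseline after carbachol; higher B-score means a larger calcium signal and so more RGS4 inhibition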
Target sequence (P49798 whole entry, looked up): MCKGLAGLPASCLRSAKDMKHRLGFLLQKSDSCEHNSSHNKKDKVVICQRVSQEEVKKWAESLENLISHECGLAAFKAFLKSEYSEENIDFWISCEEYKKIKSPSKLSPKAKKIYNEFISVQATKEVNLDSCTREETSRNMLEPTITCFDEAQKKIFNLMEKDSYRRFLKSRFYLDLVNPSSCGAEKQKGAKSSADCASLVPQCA
RGS4 pot – RGS4 potentiators or activators, primary screen, cell-based, HEK293 M3R inducible RGS4, calcium flux. carbachol calcium flux Fluo4; active compounds read low. B-score at 10 µM. 310,000 tested, 0.92% active. AID 463111, 2010;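 active = B-score of the integrated calcium signal more than 4 SD below the library mean, with starting fluorescence not abnormally high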;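 note: negative B-score means reduced calcium response which marks RGS4 activation or potentiation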
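Detection: kinetic calcium fluorescence imaging with Fluo4-AM dye, 2 µM / Material: HEK293 cells with stable M3R and inducible RGS4 / Schedule: recording 10 s baseline at 1 Hz, 100 s post-agonist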
MrgX1 allo act – positive allosteric modulators of MrgX1, primary screen, HEK293 cells, Fluo-4 calcium flux; Mas-related G-protein coupled receptor member X1 (Homo sapiens), Q96LB2; FDSS; active compounds read high; B-score at 10 µM; 310,000 tested, 0.63% active; AID 588675, 2011;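 active = plate-corrected calcium response at least 3 library SD above typical, normal starting fluorescence, not activating the receptor alone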;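 note: compound read alongside a low EC10 to EC30 dose of BAM8-22 agonist; peak minus trough fluorescence over baseline measured at the second addition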
MrgX1 agonist – agonists of human MrgX1 receptor, primary screen, HEK293 cells, Fluo-4 calcium flux | Mas-related G-protein coupled receptor member X1 (Homo sapiens), Q96LB2 | 310,000 tested, 0.44% active | B-score at 10 µM | AID 588627, 2011 | Fluo-4 calcium fluorescence, agonist mode; active compounds read high;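 active = calcium response B-score plate-corrected fluorescence ratio at least 3 library SD, with starting fluorescence B-score inside 5 SD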
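Material: HEK293 cells stably expressing human MrgX1 receptor | Quantity: 15,000 cells per well | Times: Cells plated overnight, dye loaded 0.5 h 37 °C, 0.5 h room temperature | Measured by: Kinetic Fluo-4 NW fluorescence of intracellular calcium | Control set: Positive and negative controls per plate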
* = called active by the depositor; i = inactive; . = not tested or not shown. A selection: hits, their analogues and other compounds. The true share with any hit is near 3.5%.

SMILES | MrgX1 antagonist | RGS4 inh | RGS4 pot | MrgX1 allo act | MrgX1 agonist
O=S(=O)(Nc1cccc2ccccc12)c1cccs1 | i | i | i | i | i
CCOc1ccc(-c2nn(-c3ccccc3)cc2/C=C2\SC(=S)N(C3CCS(=O)(=O)C3)C2=O)cc1 (stereo not given) | i | i | -8.3* | i | i
CCOC(=O)c1cccc(NC(=O)c2ccc3c(c2)C(=O)N(CC2CCCO2)C3=O)c1 (stereo not given) | i | i | i | i | i
COc1ccc2nc(NC(=O)/C=C/c3ccc4c(c3)OCO4)sc2c1 | -6.3* | i | i | i | i
COc1ccc(/C=C/C(=O)NC(=S)NNC(=O)c2cnccn2)cc1 | -6.5* | i | i | i | i
COc1ccccc1C(C#N)N1N=C(C)CC1c1ccccc1 (stereo not given) | i | i | i | i | 28*
C#CCSc1ncc(-c2ccccc2)cn1 | -7.5* | i | i | i | i
CC(C)(C)OC(=O)[C@H](Cc1ccccc1)NC(=O)c1nc[nH]c1C(=O)N1CCN(C(=O)OC(C)(C)C)CC1 | i | i | i | i | i
CCc1cc(C(=O)OCC(=O)N2CCC(c3ccccc3)=N2)sc1C | i | i | -7.2* | i | i
CCN(CC)C(=O)C(=O)c1cn(CCOc2ccccc2)c2ccccc12 | i | i | -7.1* | i | i
Cc1cccc2cc(C(c3nnnn3CC3CCCO3)N3CCc4ccccc4C3)c(=O)[nH]c12 (stereo not given) | -5.1* | . | . | i | i
CCCCCCCCCCCCCCCC[N+](C)(C)CCN(Cc1ccc(OC)cc1)c1ncccn1 | i | . | . | i | 56*
COc1cc(N2CCCC2)c(OC)cc1/C=C(/C#N)c1cccc(F)c1 | -11* | i | i | i | i
CCOc1ccc(Br)cc1CC(=O)O | i | i | i | i | i
COC1=C(c2ccccc2)C(=O)c2ccccc2C1=O | i | i | i | 7.2* | i
CC1(C)C2CCC1(C)C(NCC(O)COc1ccc(C#N)cc1)C2 (stereo not given) | i | i | i | i | i
Cc1ccc(-c2nc3cc(N)ccc3o2)cc1 | i | i | i | i | i
CCNC(=O)NCCNC(=O)c1cc(OCC(F)(F)F)ccc1OCC(F)(F)F | -5.5* | i | i | i | i
COc1ccc(CN2C(=O)c3cccnc3C2=O)cc1S(=O)(=O)N(C)Cc1ccco1 | i | i | i | i | i
COc1cc(/C=C2/C(=N)N3C(=NC2=O)SN=C3S(C)(=O)=O)ccc1OC(=O)c1ccco1 | i | i | i | 18* | i
COC(=O)c1c(NC(=O)C2CCCCC2)sc2c1CC(C)(C)NC2(C)C | i | i | i | i | i
CCCCCN1C(=O)/C(=C/c2c(N3CCc4ccccc4C3)nc3ccccn3c2=O)SC1=S | -8.7* | i | i | i | i
CCC(C)C(=O)Nc1nnc(SCC(=O)N2C(C)CCCC2C)s1 (stereo not given) | i | i | i | i | i
CCCCOc1ccc(C(O)C(CN2CCOCC2)c2ccccc2)cc1 (stereo not given) | i | i | i | i | i
CCOc1ccc(C2C(C(=O)c3ccco3)=C(O)C(=O)N2CCCn2ccnc2)cc1OC (stereo not given) | i | i | i | i | i
SMILES | MrgX1 antagonist | RGS4 inh | RGS4 pot | MrgX1 allo act | MrgX1 agonist
CCOC(=O)c1ccc(NC(=O)c2ccccc2[N+](=O)[O-])cc1 | i | i | i | i | i
CCN1CCN(c2c(Cl)cccc2NC(=O)c2ccc([N+](=O)[O-])o2)CC1 | i | i | -7.5* | i | i
Cc1ccccc1NC(=O)C1c2ccccc2Oc2ccccc21 | i | i | i | i | i
COc1cccc(CN(C)C(=O)/C=C/c2ccc(S(=O)(=O)N3CCCCCC3)cc2)c1 | i | i | i | i | i
C/C(=C/CCC(C)[C@H]1CC[C@@]2(C)C3=C(CC[C@]12C)[C@@]1(C)CCC(=O)C(C)(C)[C@@H]1CC3)C(=O)O (stereo not given in full) | i | i | -12* | i | i
O=C(NC(=S)NNC(=O)[C@H]1C[C@@H]1c1ccccc1)c1ccc(F)cc1 | i | i | i | i | i
O=C(O)c1ccc2c(=O)n3c(nc2c1)/C(=C/c1cccc(O)c1)CC3 | i | i | i | i | i
COc1ccc(N=C2NC(=O)CS2)c([N+](=O)[O-])c1 | i | i | i | i | i
Cc1cccc(CN2C(=O)CCSc3ccc(Cl)cc32)c1 | i | i | i | i | i
O=C(Nc1ccc2c(c1)OCCO2)c1cc(-c2ccccn2)nc2ccc(Br)cc12 | i | i | i | i | i
CCOc1ccccc1N1C(=O)CC(Nc2ccc(N3CCOCC3)cc2)C1=O (stereo not given) | -4.5* | i | i | i | i
COc1ccc(Cc2nc3ccc(C(=O)NC(C)Cc4ncccc4C)cc3o2)cc1OC (stereo not given) | i | i | -7* | i | i
O=C(NCC1(O)CCCCC1)C1CCC(=O)N(CCc2ccccc2)C1 (stereo not given) | i | i | i | i | i
Cc1onc(-c2ccccc2)c1C(=O)NC(=S)NNC(=O)c1ccc(O)cc1O | i | i | i | i | i
O=C1OCCN1C(=O)[C@H]1[C@H](c2ccc(F)cc2)C(c2ccc(F)cc2)=NN1c1ccc(Br)cc1 | i | i | -9.2* | i | i
Oc1ccc2ccccc2c1CN1CCN(C/C=C/c2ccccc2)CC1 | i | i | -7.8* | i | i
O=C(Nc1cccnc1)c1cc(-c2cccc(Br)c2)nc2ccccc12 | i | i | -7.1* | i | i
CCCc1cc(=O)[nH]c2nnc(SCC(=O)NCc3ccc4c(c3)OCO4)n12 | i | i | i | i | i
COc1ccc(NC(=O)CCS(=O)(=O)c2ccc3c(c2)oc(=O)n3C)cc1 | i | i | i | i | i
CCC1=NN2C(=N)/C(=C/c3ccc(OS(=O)(=O)c4ccccc4)cc3)C(=O)N=C2S1 | i | i | i | i | 39*
CC1CCCCN1CCCNc1ccc(C(CC(N)=O)NC(=O)Cc2ccc(Br)cc2)cc1[N+](=O)[O-] (stereo not given) | i | i | i | i | i
